Experimental data as given in ChEMBL document CHEMBL3826876, “Toward the Development of Specific G-Quadruplex Binders: Synthesis, Biophysical, and Biological Studies of New Hydrazone Derivatives” (J Med Chem, 2016).
Active and inactive are the calls of the source. The rule behind the calls is not given here.

Assays:
[1] = Binding affinity to synthetic telomere 23 G-quadruplex DNA assessed as change in melting temperature at 4 mol equiv in presence of 100 mM KCl buffer by circular dichroism spectroscopic analysis
In short: (§1)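 CD melting, 20-100 °C at 1 °C/min, signal at 264 (parallel), 290 (antiparallel) or 280 nm (duplex). G4 DNA 10 µM or duplex 15 µM, folded by heating at 90 °C 5 min and slow cooling, in 10 mM potassium phosphate (c-kit1, Tel23, Tel26) or lithium phosphate (Tel23-p, ds12) pH 7.0 with 100 mM KCl. Ligand 4 equiv; Tm by curve fit, ΔTm vs DNA alone; duplicate average.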

[2] = Effect on synthetic telomere 23 parallel G-quadruplex DNA topology at 4 mol equiv by circular dichroism spectroscopic analysis
In short: (§2)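 CD spectra at 20 °C, 230-360 nm, 3 scans averaged, baseline subtracted; 10 µM G4 or 15 µM duplex in potassium- or lithium-phosphate pH 7.0 buffers with 100 mM KCl (c-kit2, c-myc: 5 mM potassium phosphate, 20 mM KCl); ligand 4 molar equiv added to folded DNA from 6 mM DMSO stock.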

[3] = Binding affinity to synthetic telomere 26 G-quadruplex DNA assessed as change in melting temperature at 4 mol equiv in presence of 100 mM KCl buffer by circular dichroism spectroscopic analysis; in short: as §1
Homo sapiens [4] = organism: Homo sapiens; experiment: Binding affinity to human 5'-FAM/3'-TAMRA labeled duplex DNA T-loop assessed as increase in melting temperature by FRET assay
In short: (§3)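 FRET melting screen in 60 mM potassium cacodylate pH 7.4, labelled probe 400 nM annealed at 85 °C for 10 min; ligands at various concentrations up to 20 µM, diluted from 10 mM DMSO stock via 10 mM HCl. Excitation 450-495 nm, emission 515-545 nm, 30-100 °C in 0.5 °C steps with 30 s hold; ΔTm by curve fitting, triplicate.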

[5] = Effect on synthetic telomere 23 G-quadruplex DNA topology at 4 mol equiv by circular dichroism spectroscopic analysis; in short: as §2
[6] = Effect on synthetic c-KIT2 G-quadruplex DNA topology at 4 mol equiv by circular dichroism spectroscopic analysis; in short: as §2
[7] = Binding affinity to synthetic c-MYC G-quadruplex DNA assessed as change in melting temperature at 4 mol equiv in presence of 20 mM KCl buffer by circular dichroism spectroscopic analysis
[8] = Binding affinity to synthetic c-KIT1 G-quadruplex DNA assessed as change in melting temperature at 4 mol equiv in presence of 100 mM KCl buffer by circular dichroism spectroscopic analysis; in short: as §1
[9] = Effect on synthetic telomere 26 G-quadruplex DNA topology at 4 mol equiv by circular dichroism spectroscopic analysis; in short: as §2
[10] = Effect on synthetic c-MYC G-quadruplex DNA topology at 4 mol equiv by circular dichroism spectroscopic analysis; in short: as §2
[11] = Effect on synthetic self-complementary DNA 12-mer duplex topology at 4 mol equiv in presence of K+ ions by circular dichroism spectroscopic analysis; in short: as §2
[12] = Binding affinity to synthetic telomere 23 parallel G-quadruplex DNA assessed as change in melting temperature at 4 mol equiv in presence of 100 mM KCl buffer by circular dichroism spectroscopic analysis; in short: as §1
Homo sapiens [13] = organism: Homo sapiens; experiment: Binding affinity to human 5'-FAM/3'-TAMRA labeled telomere 21 G-quadruplex DNA assessed as increase in melting temperature by FRET assay; in short: as §3
[14] = Binding affinity to synthetic c-KIT2 G-quadruplex DNA assessed as change in melting temperature at 4 mol equiv in presence of 20 mM KCl buffer by circular dichroism spectroscopic analysis
In short: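 CD melting as for other targets (20-100 °C, 1 °C/min, 10 µM folded G4, ligand 4 equiv), but in 5 mM potassium phosphate with 20 mM KCl; c-kit2 read at 264 nm as parallel G4. ΔTm from fitted Tm, duplicate average.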

[15] = Effect on synthetic c-KIT1 G-quadruplex DNA topology at 4 mol equiv by circular dichroism spectroscopic analysis; in short: as §2
[16] = Induction of parallel G-quadruplex formation in synthetic unfolded c-KIT2 DNA assessed as increase in molar ellipticity after 10 mins in absence of metal cation by circular dichroism titration method
In short: (§4)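 CD titration without metal ions: unfolded oligonucleotide 12-15 µM in 50 mM Tris; ligand added in 0.5 equiv steps, spectrum recorded 10 min after each addition at 20 °C, 230-360 nm, 3 scans averaged.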

[17] = Induction of parallel G-quadruplex formation in synthetic unfolded c-KIT1 DNA assessed as increase in molar ellipticity after 10 mins by in absence of metal cation circular dichroism titration method; in short: as §4
[18] = Induction of G-quadruplex formation in synthetic unfolded telomere 23 DNA assessed as increase in molar ellipticity after 10 mins in absence of metal cation by circular dichroism titration method; in short: as §4
[19] = Effect on preformed synthetic c-MYC parallel G-quadruplex DNA topology in tris buffer after 10 mins by circular dichroism titration method
[20] = Binding affinity to synthetic c-KIT2 G-quadruplex DNA assessed as increase in thermal stability in presence of 20 mM KCl buffer by circular dichroism spectroscopic analysis
In short: (§5)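 CD melting in 5 mM potassium phosphate, 20 mM KCl, 10 µM folded G4, heated 20-100 °C at 1 °C/min; ligand:DNA ratios 1:1, 2:1 and 4:1 compared; Tm from curve fit.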

[21] = Binding affinity to synthetic self-complementary DNA 12-mer duplex assessed as change in melting temperature at 4 mol equiv in presence of 100 mM KCl buffer by circular dichroism spectroscopic analysis; in short: as §1
[22] = Binding affinity to synthetic c-MYC G-quadruplex DNA assessed as increase in thermal stability in presence of 20 mM KCl buffer by circular dichroism spectroscopic analysis; in short: as §5
[23] = Binding affinity to human 5'-FAM/3'-TAMRA labeled telomere 21 parallel G-quadruplex DNA (unknown origin) assessed as change in melting temperature at 4:1 ligand:DNA ratio in presence of 100 mM KCl buffer by FRET assay
In short: (§6)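 FRET melting of FAM/TAMRA-labelled G4 oligos (400 nM, annealed 85 °C 10 min) with ligand at 4 equiv, same buffers as CD (20 mM KCl for c-kit2 and c-myc; 100 mM KCl for telomeric parallel form, annealed at high concentration). Excitation 450-495 nm, emission 515-545 nm, read every 0.5 °C over 30-100 °C; ΔTm by curve fit; duplicate runs averaged.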

[24] = Binding affinity to 5'-FAM/3'-TAMRA labeled c-KIT2 G-quadruplex DNA (unknown origin) assessed as change in melting temperature at 4:1 ligand:DNA ratio in presence of 20 mM KCl buffer by FRET assay; in short: as §6
[25] = Binding affinity to 5'-FAM/3'-TAMRA labeled c-MYC G-quadruplex DNA (unknown origin) assessed as change in melting temperature at 4:1 ligand:DNA ratio in presence of 20 mM KCl buffer by FRET assay; in short: as §6
U2OS [26] = experiment: Cytotoxicity against human U2OS cells assessed as cell killing after 1 hr by MTT assay; format: functional, cell-based
In short: (§7)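 U2OS and HCT116 in DMEM with 10% FBS, 1% L-glutamine, seeded at 40000 cells/ml; 24 h later exposed for 1 h or 24 h, then drug-free medium 1-2 days. MTT 1 h at 37 °C, DMSO solubilisation, absorbance 595 nm. IC50 by linear regression; two independent experiments in triplicate, mean ± SE.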

[27] = Cytotoxicity against human HCT116 cells assessed as cell killing after 1 hr by MTT assay; format: functional, cell-based; details: HCT-116, 1 h; in short: as §7
[28] = Cytotoxicity against human HCT116 cells assessed as cell killing after 24 hrs by MTT assay; format: functional, cell-based; details: HCT-116, 24 h; in short: as §7
U2OS [29] = experiment: Cytotoxicity against human U2OS cells assessed as cell death after 24 hrs by FACS analysis; format: cell-based
U2OS [30] = experiment: Cytotoxicity against human U2OS cells assessed as cell killing after 24 hrs by MTT assay; format: functional, cell-based; in short: as §7
U2OS [31] = experiment: Cytotoxicity against human U2OS cells assessed as cell death after 24 hrs by microscopic analysis; format: cell-based

Row | Compound | ΔTm [1] [°C] | Activity [2] | ΔTm [3] [°C] | Activity (Homo sapiens [4]) | Activity [5] | Activity [6] | ΔTm [7] [°C] | ΔTm [8] [°C] | Activity [9] | Activity [10] | Activity [11] | ΔTm [12] [°C] | Activity (Homo sapiens [13]) | ΔTm [14] [°C] | Activity [15] | ΔTm [21] [°C] | further results
1 | C(=N\NC1=NCCN1)/c1c(-c2ccccc2)nc2n1ccc1nc(-c3ccccc3)c(/C=N/NC3=NCCN3)n12 | -14 | inactive | -8.9 |  | inactive | inactive | > 15 | 1.6 | inactive | inactive | inactive | 10.8 | Active | > 20 | inactive | 1.3 | Activity [16]: Active; Activity [17]: Dose-dependent effect; Activity [18]: inactive; Activity [19]: inactive; Activity [20]: Dose-dependent effect; Activity [22]: Dose-dependent effect; ΔTm [23]: > 15 °C; ΔTm [24]: > 20 °C; ΔTm [25]: > 15 °C
2 | CN1C(=C2\C(=N\NC(=N)N)c3ccccc3N2C)/C(=N/NC(=N)N)c2ccccc21 | -0.5 | inactive | 0.2 |  | inactive | inactive | 11 | 0.9 | inactive | inactive | inactive | 7.7 | inactive | 8.2 | inactive | -0.8 | 
3 | N=C(N)N/N=C/c1c(-c2ccsc2)nc2n1ccc1nc(-c3ccsc3)c(/C=N/NC(=N)N)n12 | -4.9 | inactive | -6.5 |  | inactive | inactive | > 20 | > 15 | inactive | inactive | inactive | > 20 | Active | > 20 | inactive | 3.5 | Activity [16]: Active; Activity [17]: Dose-dependent effect; Activity [18]: inactive; Activity [19]: inactive; Activity [20]: Dose-dependent effect; ΔTm [23]: > 20 °C; ΔTm [24]: > 20 °C; ΔTm [25]: > 20 °C
4 | C(=N\Nc1ccccn1)/c1c(-c2ccccc2)nc2n1ccc1nc(-c3ccccc3)c(/C=N/Nc3ccccn3)n12 | -1 | inactive | -1.6 |  | inactive | inactive | -0.2 | 0.4 | inactive | inactive | inactive | 1.3 | inactive | 0 | inactive | 0.9 | 
5 | CN1C(=C2\C(=N\Nc3ccccn3)c3ccccc3N2C)/C(=N/Nc2ccccn2)c2ccccc21 | -2.5 | inactive | -2 |  | inactive | inactive | 1.6 | 1.5 | inactive | inactive | inactive | 4 | inactive | 2 | inactive | -0.7 | 
6 | Cl.Cl.N=C(N)N/N=C/c1c(-c2ccccc2)nc2n1ccc1nc(-c3ccccc3)c(/C=N/NC(=N)N)n12 |  |  |  |  |  |  |  |  |  |  |  |  |  |  |  |  | IC50 (U2OS [26]): 101 µM; IC50 [27]: 35.1 µM; IC50 [28]: 5.12 µM; Activity (U2OS [29]): Non-toxic; IC50 (U2OS [30]): 16 µM; Activity (U2OS [31]): Non-toxic

Second part, led by results:

Row | ΔTm [1] [°C] | Activity [2] | ΔTm [3] [°C] | Activity (Homo sapiens [4]) | Activity [5] | Activity [6] | ΔTm [7] [°C] | ΔTm [8] [°C] | Activity [9] | Activity [10] | Activity [11] | ΔTm [12] [°C] | Activity (Homo sapiens [13]) | ΔTm [14] [°C] | Activity [15] | ΔTm [21] [°C] | Compound | further results
7 | 3 | inactive | 1.3 | Active | inactive | inactive | > 20 | > 15 | inactive | inactive | inactive | > 20 | Active | > 15 | inactive |  | Cn1c(Cl)c(/C=N/NC(=N)N)c2cc3c(/C=N/NC(=N)N)c(Cl)n(C)c3cc21 | 
8 | 5.6 | inactive | 5.1 | Active | inactive | inactive | > 20 | > 15 | inactive | inactive | inactive | > 20 | Active | > 15 | inactive |  | N=C(N)N/N=C/c1ccc2c(/C=N/NC(=N)N)c(Cl)n(-c3ccccc3)c2c1 | 
9 | 6 | inactive | 5.8 | Active | inactive | inactive | > 20 | > 15 | inactive | inactive | inactive | > 20 | Active | > 20 | inactive |  | Cn1c(Cl)c(/C=N/NC(=N)N)c2ccc(/C=N/NC(=N)N)cc21 | 
